Assay results from ChEMBL document CHEMBL4038284, “Synthesis of novel quinoline-based 4,5-dihydro-1H-pyrazoles as potential anticancer, antifungal, antibacterial and antiprotozoal agents” (Eur J Med Chem, 2017).

Tests used:
Assay type in all cases: functional
Staphylococcus aureus = experiment: Antibacterial activity against methicillin-resistant Staphylococcus aureus ATCC 43300 after 24 hrs by resazurin dye based microdilution assay; conditions: ATCC 43300, 24 h
How it was run: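 Broth microdilution in Mueller Hinton broth, inoculum 5 × 10^5 – 8 × 10^5. Compound stocks diluted in MHB with 5% DMSO and 0.1% Tween 80. Incubation 24 h at 35-37 °C. MIC is the lowest concentration with visible growth inhibition and/or by resazurin (1 mg/mL) read-out. Gentamicin as control. Run in duplicate, replicated at least three times.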

MOLT-4 = experiment: Growth inhibition of human MOLT4 cells incubated for 48 hrs by sulforhodamine B assay; conditions: MOLT-4, 48 h; for CC50: read-out: LC50 (the source's name)
How it was run: (§1)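 NCI 60-line screen. Cells in RPMI-1640 with 5% FBS and 2 mM L-glutamine, preincubated 24 h, then time-zero plates TCA-fixed. Compounds from DMSO stocks given at five final concentrations (100, 10, 1.0, 0.1, 0.01 µM) for 48 h at 37 °C, 5% CO2. Cells fixed with 10% TCA, SRB-stained, read at 515 nm. GI50 is the concentration giving 50% lower net protein increase versus control.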

SR = experiment: Growth inhibition of human SR cells incubated for 48 hrs by sulforhodamine B assay; conditions: for CC50: read-out: LC50 (the source's name); how it was run: as §1
A549 = experiment: Growth inhibition of human A549/ATCC cells incubated for 48 hrs by sulforhodamine B assay; conditions: A549, 48 h; how it was run: as §1
EKVX = experiment: Growth inhibition of human EKVX cells incubated for 48 hrs by sulforhodamine B assay
How it was run: (§2)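 NCI five-dose SRB assay (100, 10, 1.0, 0.1, 0.01 µM) with 48 h exposure in RPMI-1640 with 5% FBS and 2 mM L-glutamine. Cells fixed with TCA and stained with SRB, read at 515 nm. GI50 is the concentration where [(Ti−Tz)/(C−Tz)]×100 = 50.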

HOP-92 = experiment: Growth inhibition of human HOP92 cells incubated for 48 hrs by sulforhodamine B assay; conditions: HOP-92, 48 h
How it was run: (§3)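 Five-dose NCI SRB assay at 100, 10, 1.0, 0.1 and 0.01 μM for 48 h at 37 °C, 5% CO2. Medium was RPMI-1640 with 5% FBS and 2 mM glutamine. Time-zero plates were TCA-fixed at compound addition, A515 read after SRB staining. GI50 was solved from [(Ti−Tz)/(C−Tz)]×100 = 50. Values beyond the tested range are given as > or <.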

NCI-H23 = experiment: Growth inhibition of human NCI-H23 cells incubated for 48 hrs by sulforhodamine B assay; conditions: NCI-H23, 48 h; how it was run: as §3
NCI-H460 = experiment: Growth inhibition of human NCI-H460 cells incubated for 48 hrs by sulforhodamine B assay; conditions: NCI-H460, 48 h; how it was run: as §3
NCI-H522 = experiment: Growth inhibition of human NCI-H522 cells incubated for 48 hrs by sulforhodamine B assay; conditions: NCI-H522, 48 h; for CC50: read-out: LC50 (the source's name); how it was run: as §1
HCT-15 = experiment: Growth inhibition of human HCT15 cells incubated for 48 hrs by sulforhodamine B assay; conditions: HCT-15, 48 h; for CC50: read-out: LC50 (the source's name); how it was run: as §1
SW-620 = experiment: Growth inhibition of human SW620 cells incubated for 48 hrs by sulforhodamine B assay; conditions: SW-620, 48 h
How it was run: (§4)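 NCI-60 panel cells grown in RPMI-1640 with 5% FBS and 2 mM L-glutamine, preincubated 24 h at 37 °C/5% CO2. Time-zero plates were TCA-fixed at compound addition. DMSO stocks were diluted in medium and tested at five final concentrations (100, 10, 1.0, 0.1, 0.01 µM) for 48 h. Cells were TCA-fixed, stained with SRB and read at 515 nm. GI50 = 50% lower net protein increase versus control.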

SF-295 = experiment: Growth inhibition of human SF295 cells incubated for 48 hrs by sulforhodamine B assay; conditions: SF-295, 48 h; how it was run: as §3
SNB-19 = experiment: Growth inhibition of human SNB19 cells incubated for 48 hrs by sulforhodamine B assay; conditions: SNB-19, 48 h; how it was run: as §4
SNB-75 = experiment: Growth inhibition of human SNB75 cells incubated for 48 hrs by sulforhodamine B assay; conditions: SNB-75, 48 h; for CC50: read-out: LC50 (the source's name); how it was run: as §1
LOX IMVI = experiment: Growth inhibition of human LOXIMVI cells incubated for 48 hrs by sulforhodamine B assay; how it was run: as §3
M14 = experiment: Growth inhibition of human M14 cells incubated for 48 hrs by sulforhodamine B assay; conditions: M14, 48 h; how it was run: as §3
MDA-MB-435 = experiment: Growth inhibition of human MDA-MB-435 cells incubated for 48 hrs by sulforhodamine B assay; conditions: MDA-MB-435, 48 h; how it was run: as §3
UACC-257 = experiment: Growth inhibition of human UACC257 cells incubated for 48 hrs by sulforhodamine B assay; conditions: UACC-257, 48 h; how it was run: as §4
OVCAR-3 = experiment: Growth inhibition of human OVCAR3 cells incubated for 48 hrs by sulforhodamine B assay; conditions: OVCAR-3, 48 h; how it was run: as §3
OVCAR-5 = experiment: Growth inhibition of human OVCAR5 cells incubated for 48 hrs by sulforhodamine B assay; conditions: OVCAR-5, 48 h; for CC50: read-out: LC50 (the source's name); how it was run: as §1
NCI/ADR-RES = experiment: Growth inhibition of human NCI/ADR-RES cells incubated for 48 hrs by sulforhodamine B assay; conditions: for CC50: read-out: LC50 (the source's name); how it was run: as §1
ACHN = experiment: Growth inhibition of human ACHN cells incubated for 48 hrs by sulforhodamine B assay; conditions: for CC50: read-out: LC50 (the source's name); how it was run: as §1
RXF 393 = experiment: Growth inhibition of human RXF393 cells incubated for 48 hrs by sulforhodamine B assay; conditions: RXF 393, 48 h; how it was run: as §3
SN12C = experiment: Growth inhibition of human SN12C cells incubated for 48 hrs by sulforhodamine B assay; how it was run: as §4
PC-3 = experiment: Growth inhibition of human PC3 cells incubated for 48 hrs by sulforhodamine B assay; conditions: PC-3, 48 h; how it was run: as §3
MCF7 = experiment: Growth inhibition of human MCF7 cells incubated for 48 hrs by sulforhodamine B assay; conditions: MCF7, 48 h; for CC50: read-out: LC50 (the source's name); how it was run: as §1
Hs-578T = experiment: Growth inhibition of human Hs578T cells incubated for 48 hrs by sulforhodamine B assay; how it was run: as §3
BT-549 = experiment: Growth inhibition of human BT549 cells incubated for 48 hrs by sulforhodamine B assay; conditions: BT-549, 48 h; how it was run: as §2
MDA-MB-468 = experiment: Growth inhibition of human MDA-MB-468 cells incubated for 48 hrs by sulforhodamine B assay; conditions: MDA-MB-468, 48 h; how it was run: as §3
[1] = read-out: LC50 (the source's name)

COc1ccc(C2=NN(c3ccccc3)C(c3cccc(Nc4ccnc5cc(Cl)ccc45)c3)C2)cc1 (stereo not given)
MIC (Staphylococcus aureus): > 1000 µg/mL

Clc1ccc(C2=NN(c3ccc(Cl)cc3)C(c3cccc(Nc4ccnc5cc(Cl)ccc45)c3)C2)cc1 (stereo not given)
MIC (Staphylococcus aureus): > 1000 µg/mL

COc1ccc(C2=NN(C=O)C(c3cccc(Nc4ccnc5cc(Cl)ccc45)c3)C2)cc1 (stereo not given)
GI50 (MOLT-4): 2370 nM
CC50 (MOLT-4): > 100000 nM
GI50 (SR): 580 nM
CC50 (SR): > 100000 nM
GI50 (A549): 4630 nM
LC50 (concentration giving 50% net cell kill) (A549): > 100000 nM
GI50 (EKVX): 2810 nM
LC50 (EKVX): > 100000 nM
GI50 (HOP-92): 3410 nM
LC50 (concentration giving 50% net cell kill) (HOP-92): > 100000 nM
GI50 (NCI-H23): 1870 nM
CC50 (NCI-H23; [1]): > 100000 nM
GI50 (NCI-H460): 2730 nM
CC50 (NCI-H460; [1]): > 100000 nM
GI50 (NCI-H522): 1330 nM
CC50 (NCI-H522): 61900 nM
GI50 (HCT-15): 2130 nM
CC50 (HCT-15): > 100000 nM
GI50 (SW-620): 1730 nM
CC50 (SW-620; [1]): > 100000 nM
GI50 (SF-295): 1240 nM
CC50 (SF-295; [1]): > 100000 nM
GI50 (SNB-19): 5110 nM
CC50 (SNB-19; [1]): > 100000 nM
GI50 (SNB-75): 2560 nM
CC50 (SNB-75): > 100000 nM
GI50 (LOX IMVI): 2520 nM
CC50 (LOX IMVI; [1]): 39000 nM
GI50 (M14): 2340 nM
CC50 (M14; [1]): 67500 nM
GI50 (MDA-MB-435): 370 nM
CC50 (MDA-MB-435; [1]): > 100000 nM
GI50 (UACC-257): 3060 nM
CC50 (UACC-257; [1]): > 100000 nM
GI50 (OVCAR-3): 1970 nM
CC50 (OVCAR-3; [1]): 63700 nM
GI50 (OVCAR-5): 11300 nM
CC50 (OVCAR-5): > 100000 nM
GI50 (NCI/ADR-RES): 1660 nM
CC50 (NCI/ADR-RES): > 100000 nM
GI50 (ACHN): 4590 nM
CC50 (ACHN): > 100000 nM
GI50 (RXF 393): 1660 nM
CC50 (RXF 393; [1]): 59200 nM
GI50 (SN12C): 4450 nM
CC50 (SN12C; [1]): > 100000 nM
GI50 (PC-3): 2870 nM
CC50 (PC-3; [1]): > 100000 nM
GI50 (MCF7): 1590 nM
CC50 (MCF7): > 100000 nM
GI50 (Hs-578T): 3920 nM
CC50 (Hs-578T; [1]): > 100000 nM
GI50 (BT-549): 1930 nM
CC50 (BT-549; [1]): > 100000 nM
GI50 (MDA-MB-468): 420 nM
CC50 (MDA-MB-468; [1]): 63800 nM
MIC (Staphylococcus aureus): > 1000 µg/mL

COc1cccc2c1C(=O)c1c(O)c3c(c(O)c1C2=O)C[C@@](O)(C(=O)CO)C[C@@H]3O[C@H]1C[C@H](N)[C@H](O)[C@H](C)O1 [DOXORUBICIN]
GI50 (MOLT-4): 30 nM
CC50 (MOLT-4): 100000 nM
GI50 (SR): 30 nM
CC50 (SR): 100000 nM
GI50 (A549): 60 nM
GI50 (EKVX): 410 nM
GI50 (HOP-92): 100 nM
GI50 (NCI-H23): 150 nM
GI50 (NCI-H460): 20 nM
GI50 (NCI-H522): 30 nM
CC50 (NCI-H522): 2800 nM
CC50 (HCT-15): 100000 nM
GI50 (SW-620): 90 nM
GI50 (SF-295): 100 nM
GI50 (SNB-19): 40 nM
GI50 (SNB-75): 70 nM
CC50 (SNB-75): 3300 nM
GI50 (LOX IMVI): 70 nM
GI50 (M14): 180 nM
GI50 (MDA-MB-435): 250 nM
GI50 (UACC-257): 140 nM
GI50 (OVCAR-3): 390 nM
GI50 (OVCAR-5): 410 nM
CC50 (OVCAR-5): 100000 nM
CC50 (NCI/ADR-RES): 100000 nM
GI50 (ACHN): 80 nM
CC50 (ACHN): 100000 nM
GI50 (RXF 393): 100 nM
GI50 (SN12C): 70 nM
GI50 (PC-3): 320 nM
GI50 (MCF7): 40 nM
CC50 (MCF7): 64100 nM
GI50 (Hs-578T): 330 nM
GI50 (BT-549): 230 nM
GI50 (MDA-MB-468): 50 nM

COc1cc(C2=NN(c3ccc(Cl)cc3)C(c3cccc(Nc4ccnc5cc(Cl)ccc45)c3)C2)cc(OC)c1OC (stereo not given)
MIC (Staphylococcus aureus): > 1000 µg/mL
